From ChEMBL document CHEMBL4190386, “Discovery of 6-(pyrimidin-5-ylmethyl)quinoline-8-carboxamide negative allosteric modulators of metabotropic glutamate receptor subtype 5” (Bioorg Med Chem Lett, 2018)
The source made the active and inactive calls. No cut-off for these calls is given here.

What was measured:
[1] = target: Metabotropic glutamate receptor 5 (Rattus norvegicus, UniProt P31424); assay: Negative allosteric modulator activity at rat mGlu5 receptor expressed in HEK293A cells assessed as inhibition of EC80 glutamate-induced Ca2+ mobilization by Fluo-4 AM dye based fluorescence assay; assay type: functional, cell-based
[2] = Drug metabolism in rat whole blood treated with N-(4-methylthiazol-2-yl)-6-nicotinoylquinoline-8-carboxamide assessed as compound formation at 37 degC incubated for 1 hr; assay type: ADME, tissue-based
[3] = target: Metabotropic glutamate receptor 5 (Rattus norvegicus) (UniProt P31424); assay: Negative allosteric modulator activity at rat mGlu5 receptor expressed in HEK293A cells assessed as EC80 glutamate-induced maximum Ca2+ mobilization response at 30 uM relative to 100 uM glutamate by Fluo-4 AM dye based fluorescence assay; assay type: functional, cell-based
[4] = Metabolic stability in rat hepatic S9 fraction assessed as NADPH dependent metabolism incubated for 60 mins by LC/MS analysis; assay type: ADME, subcellular, Liver; details: read-out: Drug metabolism
[5] = Metabolic stability in human hepatic S9 fraction assessed as NADPH dependent metabolism incubated for 60 mins by LC/MS analysis; assay type: ADME, subcellular, Liver; details: read-out: Drug metabolism
[6] = in vitro; details: human, plasma
[7] = in vitro; details: rat, plasma
[8] = Volume of distribution at steady state in rat at 1 mg/kg, iv; assay type: ADME, organism-based; details: in vivo, read-out: Vdss
Outline: (§1)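 Rat intravenous PK: n = 2 male Sprague-Dawley rats, 1.0 mg/kg IV in 10% ethanol/90% PEG 400. Parent and the alcohol metabolite were measured in plasma. MRT = mean residence time.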

[9] = Mean residence time in rat at 1 mg/kg, iv; assay type: ADME, organism-based; details: in vivo; outline: as §1
[10] = Half life in rat at 1 mg/kg, iv; assay type: ADME, organism-based; details: in vivo; outline: as §1
[11] = system: Rattus norvegicus; assay: Mean residence time in rat assessed as 6-(hydroxy(pyridin-3-yl)methyl)-N-(4-methylthiazol-2-yl)quinoline-8-carboxamide formation at 1 mg/kg, iv; assay type: ADME, organism-based; details: in vivo; outline: as §1
[12] = system: Rattus norvegicus; assay: Volume of distribution at steady state in rat assessed as 6-(hydroxy(pyridin-3-yl)methyl)-N-(4-methylthiazol-2-yl)quinoline-8-carboxamide formation at 1 mg/kg, iv; assay type: ADME, organism-based; details: in vivo; outline: as §1
[13] = system: Rattus norvegicus; assay: Half life in rat assessed as 6-(hydroxy(pyridin-3-yl)methyl)-N-(4-methylthiazol-2-yl)quinoline-8-carboxamide formation at 1 mg/kg, iv; assay type: ADME, organism-based; details: in vivo; outline: as §1
[14] = Drug metabolism in rat whole blood assessed as 6-(hydroxy(pyridin-3-yl)methyl)-N-(4-methylthiazol-2-yl)quinoline-8-carboxamide formation at 37 degC incubated for 1 hr; assay type: ADME, tissue-based
[15] = target: Metabotropic glutamate receptor 5 (Homo sapiens) (UniProt P41594); assay: Negative allosteric modulation of human mGlu5 receptor expressed in HEK293A cells assessed as reduction in glutamate-induced calcium mobilization at 10 uM by Fluo-4--AM dye based fluorescence assay; assay type: functional, cell-based
[16] = target: Metabotropic glutamate receptor 4 (Rattus norvegicus) (UniProt P31423); assay: Negative allosteric modulation of rat mGlu4 receptor expressed in HEK cells harboring GIRK assessed as reduction in glutamate-induced thallium flux at 10 uM preincubated for 5 mins followed by glutamate addition measured after 2 mins by BTC-AM-dye based fluorescence assay; assay type: functional, cell-based
[17] = target: Metabotropic glutamate receptor 3 (Rattus norvegicus) (UniProt P31422); assay: Negative allosteric modulation of rat mGlu3 receptor expressed in HEK cells harboring GIRK assessed as reduction in glutamate-induced thallium flux at 10 uM preincubated for 5 mins followed by glutamate addition measured after 2 mins by BTC-AM-dye based fluorescence assay; assay type: functional, cell-based
[18] = target: Metabotropic glutamate receptor 8 (Rattus norvegicus) (UniProt P70579); assay: Negative allosteric modulation of rat mGlu8 receptor expressed in HEK cells harboring GIRK assessed as reduction in glutamate-induced thallium flux at 10 uM preincubated for 5 mins followed by glutamate addition measured after 2 mins by BTC-AM-dye based fluorescence assay; assay type: functional, cell-based
[19] = target: Metabotropic glutamate receptor 1 (Rattus norvegicus) (UniProt P23385); assay: Negative allosteric modulation of rat mGlu1 receptor expressed in HEK293 cells assessed as reduction in glutamate-induced calcium mobilization at 10 uM preincubated for 2.3 mins followed by glutamate addition measured after 2.6 mins by Fluo-4--AM dye based fluorescence assay; assay type: functional, cell-based
[20] = target: Metabotropic glutamate receptor 7 (Rattus norvegicus) (UniProt P35400); assay: Negative allosteric modulation of rat mGlu7 receptor expressed in HEK cells harboring GIRK assessed as reduction in L-AP4-induced thallium flux at 10 uM preincubated for 5 mins followed by glutamate addition measured after 2 mins by BTC-AM-dye based fluorescence assay; assay type: functional, cell-based
[21] = target: Metabotropic glutamate receptor 6 (Rattus norvegicus) (UniProt P35349); assay: Negative allosteric modulation of rat mGlu6 receptor expressed in HEK cells harboring GIRK assessed as reduction in glutamate-induced thallium flux at 10 uM preincubated for 5 mins followed by glutamate addition measured after 2 mins by BTC-AM-dye based fluorescence assay; assay type: functional, cell-based
[22] = target: Metabotropic glutamate receptor 2 (Rattus norvegicus) (UniProt P31421); assay: Negative allosteric modulation of rat mGlu2 receptor expressed in HEK cells harboring GIRK assessed as reduction in glutamate-induced thallium flux at 10 uM preincubated for 5 mins followed by glutamate addition measured after 2 mins by BTC-AM-dye based fluorescence assay; assay type: functional, cell-based
Chain of Metabotropic glutamate receptor 2 (Rattus norvegicus) (P31421 19-872 limits assumed): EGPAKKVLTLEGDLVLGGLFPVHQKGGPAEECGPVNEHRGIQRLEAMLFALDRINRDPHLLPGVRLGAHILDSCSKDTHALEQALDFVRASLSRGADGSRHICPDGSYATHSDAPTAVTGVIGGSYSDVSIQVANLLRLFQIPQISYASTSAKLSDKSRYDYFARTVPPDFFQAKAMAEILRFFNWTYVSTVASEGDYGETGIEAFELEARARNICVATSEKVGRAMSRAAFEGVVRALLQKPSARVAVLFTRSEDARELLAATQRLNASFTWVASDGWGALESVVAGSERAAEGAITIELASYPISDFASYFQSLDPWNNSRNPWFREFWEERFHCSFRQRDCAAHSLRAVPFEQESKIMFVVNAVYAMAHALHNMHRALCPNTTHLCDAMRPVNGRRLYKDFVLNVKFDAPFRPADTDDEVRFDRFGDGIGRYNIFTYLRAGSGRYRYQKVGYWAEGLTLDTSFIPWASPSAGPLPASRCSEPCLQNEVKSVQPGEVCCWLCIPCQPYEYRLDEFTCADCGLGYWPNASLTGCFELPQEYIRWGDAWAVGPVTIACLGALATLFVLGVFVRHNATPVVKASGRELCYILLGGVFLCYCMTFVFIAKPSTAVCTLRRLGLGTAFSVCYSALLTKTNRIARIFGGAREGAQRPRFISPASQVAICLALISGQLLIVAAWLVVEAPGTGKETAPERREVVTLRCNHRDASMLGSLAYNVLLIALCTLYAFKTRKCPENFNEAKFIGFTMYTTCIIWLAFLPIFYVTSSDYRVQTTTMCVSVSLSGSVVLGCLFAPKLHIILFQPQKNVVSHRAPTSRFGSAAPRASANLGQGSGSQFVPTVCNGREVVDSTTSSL

Chain of Metabotropic glutamate receptor 5 (Rattus norvegicus) (P31424 21-1203 limits assumed): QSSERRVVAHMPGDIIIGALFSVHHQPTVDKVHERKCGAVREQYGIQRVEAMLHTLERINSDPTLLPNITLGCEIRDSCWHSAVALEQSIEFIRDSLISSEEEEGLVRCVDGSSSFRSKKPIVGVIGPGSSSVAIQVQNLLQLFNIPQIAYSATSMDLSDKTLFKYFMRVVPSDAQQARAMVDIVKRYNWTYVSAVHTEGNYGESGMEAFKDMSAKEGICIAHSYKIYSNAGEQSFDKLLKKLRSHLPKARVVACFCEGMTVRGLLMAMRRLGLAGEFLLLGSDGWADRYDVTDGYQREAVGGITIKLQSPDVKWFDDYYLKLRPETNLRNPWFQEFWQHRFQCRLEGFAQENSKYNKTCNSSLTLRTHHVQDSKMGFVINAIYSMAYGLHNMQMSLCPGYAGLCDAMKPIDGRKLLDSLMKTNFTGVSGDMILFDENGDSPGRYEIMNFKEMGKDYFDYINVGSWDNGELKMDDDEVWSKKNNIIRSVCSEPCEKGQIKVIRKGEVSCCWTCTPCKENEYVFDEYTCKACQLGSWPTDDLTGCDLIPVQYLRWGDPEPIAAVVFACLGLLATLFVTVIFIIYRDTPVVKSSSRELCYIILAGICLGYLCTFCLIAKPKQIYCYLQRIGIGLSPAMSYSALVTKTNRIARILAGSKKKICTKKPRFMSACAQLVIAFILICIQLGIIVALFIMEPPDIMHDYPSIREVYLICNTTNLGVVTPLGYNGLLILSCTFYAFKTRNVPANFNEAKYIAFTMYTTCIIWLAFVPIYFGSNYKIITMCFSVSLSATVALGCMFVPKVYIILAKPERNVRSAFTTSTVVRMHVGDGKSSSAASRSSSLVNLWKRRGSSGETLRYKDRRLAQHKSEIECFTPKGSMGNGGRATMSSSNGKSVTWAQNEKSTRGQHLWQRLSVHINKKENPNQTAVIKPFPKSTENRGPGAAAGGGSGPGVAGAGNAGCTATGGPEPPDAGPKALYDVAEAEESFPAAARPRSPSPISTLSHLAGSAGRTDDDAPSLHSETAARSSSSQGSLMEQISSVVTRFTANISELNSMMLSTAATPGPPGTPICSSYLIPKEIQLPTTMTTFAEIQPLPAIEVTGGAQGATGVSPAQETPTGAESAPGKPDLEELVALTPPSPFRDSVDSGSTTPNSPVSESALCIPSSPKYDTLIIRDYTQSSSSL
Chain of Metabotropic glutamate receptor 5 (P31424 whole entry): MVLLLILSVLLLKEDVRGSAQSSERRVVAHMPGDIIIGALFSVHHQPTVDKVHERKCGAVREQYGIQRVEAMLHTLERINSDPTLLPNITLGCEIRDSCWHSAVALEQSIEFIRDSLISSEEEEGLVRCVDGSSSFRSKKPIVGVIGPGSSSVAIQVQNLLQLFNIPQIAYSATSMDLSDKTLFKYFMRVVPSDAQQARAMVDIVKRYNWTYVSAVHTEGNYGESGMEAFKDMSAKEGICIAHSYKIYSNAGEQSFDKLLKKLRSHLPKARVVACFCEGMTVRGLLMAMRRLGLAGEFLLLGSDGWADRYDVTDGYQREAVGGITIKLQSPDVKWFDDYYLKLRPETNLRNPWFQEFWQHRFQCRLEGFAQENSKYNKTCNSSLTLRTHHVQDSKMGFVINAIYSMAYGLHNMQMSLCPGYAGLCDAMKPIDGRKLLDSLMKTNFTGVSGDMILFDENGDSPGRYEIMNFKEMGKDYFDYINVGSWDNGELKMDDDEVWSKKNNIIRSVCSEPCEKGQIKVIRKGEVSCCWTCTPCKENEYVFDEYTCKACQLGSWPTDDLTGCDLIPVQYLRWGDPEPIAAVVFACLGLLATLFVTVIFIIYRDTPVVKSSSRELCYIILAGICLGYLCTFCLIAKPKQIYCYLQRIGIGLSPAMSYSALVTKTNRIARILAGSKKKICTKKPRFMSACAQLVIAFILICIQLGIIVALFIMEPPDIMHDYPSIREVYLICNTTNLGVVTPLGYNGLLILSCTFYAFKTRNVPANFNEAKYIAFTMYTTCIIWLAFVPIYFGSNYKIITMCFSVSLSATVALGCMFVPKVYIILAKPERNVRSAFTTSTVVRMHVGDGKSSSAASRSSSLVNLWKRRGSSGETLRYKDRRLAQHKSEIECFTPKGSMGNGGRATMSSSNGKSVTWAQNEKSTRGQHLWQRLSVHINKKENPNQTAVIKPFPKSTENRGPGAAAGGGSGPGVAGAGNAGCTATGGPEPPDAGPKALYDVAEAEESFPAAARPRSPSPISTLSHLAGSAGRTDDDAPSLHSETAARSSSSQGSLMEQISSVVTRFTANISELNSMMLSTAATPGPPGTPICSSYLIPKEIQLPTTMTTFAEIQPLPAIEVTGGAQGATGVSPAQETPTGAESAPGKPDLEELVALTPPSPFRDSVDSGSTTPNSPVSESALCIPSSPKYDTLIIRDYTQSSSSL
Chain of Metabotropic glutamate receptor 4 (Rattus norvegicus) (P31423 whole entry): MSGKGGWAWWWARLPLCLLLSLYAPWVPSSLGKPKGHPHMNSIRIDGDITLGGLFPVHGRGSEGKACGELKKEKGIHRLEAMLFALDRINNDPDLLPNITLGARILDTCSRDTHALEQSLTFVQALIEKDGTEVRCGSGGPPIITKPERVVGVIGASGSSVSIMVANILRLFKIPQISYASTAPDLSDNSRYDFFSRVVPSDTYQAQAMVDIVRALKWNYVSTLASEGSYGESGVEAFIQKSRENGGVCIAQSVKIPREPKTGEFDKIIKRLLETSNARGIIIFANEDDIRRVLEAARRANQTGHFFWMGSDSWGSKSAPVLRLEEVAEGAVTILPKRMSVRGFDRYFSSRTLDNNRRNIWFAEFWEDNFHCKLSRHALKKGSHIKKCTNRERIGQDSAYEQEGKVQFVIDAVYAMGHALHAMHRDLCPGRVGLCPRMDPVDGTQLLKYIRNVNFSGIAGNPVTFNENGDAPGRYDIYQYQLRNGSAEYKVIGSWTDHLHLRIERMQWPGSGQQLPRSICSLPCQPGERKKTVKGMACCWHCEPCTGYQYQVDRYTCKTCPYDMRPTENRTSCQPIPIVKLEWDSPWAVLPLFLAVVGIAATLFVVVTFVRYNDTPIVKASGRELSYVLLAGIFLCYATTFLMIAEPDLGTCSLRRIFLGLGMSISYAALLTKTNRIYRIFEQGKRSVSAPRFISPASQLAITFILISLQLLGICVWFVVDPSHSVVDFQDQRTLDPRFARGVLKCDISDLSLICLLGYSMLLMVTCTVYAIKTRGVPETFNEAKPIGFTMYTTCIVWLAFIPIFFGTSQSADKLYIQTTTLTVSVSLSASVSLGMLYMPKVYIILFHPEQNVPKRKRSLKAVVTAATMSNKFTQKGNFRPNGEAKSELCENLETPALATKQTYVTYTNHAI
Chain of Metabotropic glutamate receptor 3 (Rattus norvegicus) (P31422 23-879 limits assumed): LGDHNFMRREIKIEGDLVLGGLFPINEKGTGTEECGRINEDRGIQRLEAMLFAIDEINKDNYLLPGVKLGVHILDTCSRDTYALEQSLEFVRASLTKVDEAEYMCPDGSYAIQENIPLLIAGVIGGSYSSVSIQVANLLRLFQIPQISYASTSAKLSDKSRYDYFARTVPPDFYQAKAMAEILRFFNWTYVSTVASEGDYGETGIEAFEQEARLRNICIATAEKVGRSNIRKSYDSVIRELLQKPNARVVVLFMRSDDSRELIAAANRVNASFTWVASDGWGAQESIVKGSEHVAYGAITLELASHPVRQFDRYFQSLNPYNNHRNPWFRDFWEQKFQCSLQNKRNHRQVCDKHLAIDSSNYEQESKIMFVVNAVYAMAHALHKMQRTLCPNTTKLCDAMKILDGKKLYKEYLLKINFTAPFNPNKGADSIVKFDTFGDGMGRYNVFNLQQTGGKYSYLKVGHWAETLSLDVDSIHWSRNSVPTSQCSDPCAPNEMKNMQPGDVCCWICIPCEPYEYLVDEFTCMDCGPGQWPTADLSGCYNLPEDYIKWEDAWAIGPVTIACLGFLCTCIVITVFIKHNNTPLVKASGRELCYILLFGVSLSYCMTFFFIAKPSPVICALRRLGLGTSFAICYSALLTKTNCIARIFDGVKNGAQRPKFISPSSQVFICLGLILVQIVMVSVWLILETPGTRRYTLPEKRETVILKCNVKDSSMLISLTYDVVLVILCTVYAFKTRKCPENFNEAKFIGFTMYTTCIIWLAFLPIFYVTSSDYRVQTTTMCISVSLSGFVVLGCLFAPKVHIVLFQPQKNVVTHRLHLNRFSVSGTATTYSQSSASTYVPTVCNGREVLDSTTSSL

SMILES	IC50 [1] [nM]	%max [3] [%]	also measured
Cc1csc(NC(=O)c2cc(C(O)c3cncnc3)cc3cccnc23)n1 (centres undefined)	> 10000		Drug uptake [2]: Active
Cc1cccc(NC(=O)c2cc(C(=O)c3cncnc3)cc3cccnc23)n1	417	1.5	
Cc1ccc(NC(=O)c2cc(C(F)(F)c3cncnc3)cc3cccnc23)nc1	676	3	
O=C(Nc1nc(C2CC2)cs1)c1cc(C(F)(F)c2cncnc2)cc2cccnc12	558	3	
N#Cc1ccc(NC(=O)c2cc(C(F)(F)c3cncnc3)cc3cccnc23)nc1	> 30000		
Cc1csc(NC(=O)c2cc(C(F)c3cncnc3)cc3cccnc23)n1 (centres undefined)	378	1.7	metabolised at 1 h [4]: 55%; metabolised at 1 h [5]: 27%
N#Cc1ccnc(NC(=O)c2cc(C(F)(F)c3cncnc3)cc3cccnc23)c1	> 30000		
COc1ccnc(NC(=O)c2cc(C(F)(F)c3cncnc3)cc3cccnc23)c1	> 30000		
Cc1csc(NC(=O)c2cc(C(C)c3cncnc3)cc3cccnc23)n1 (centres undefined)	589	1.4	
O=C(Nc1ccc(F)cn1)c1cc(Oc2cncc(F)c2)cn2ncnc12			fraction unbound at 4 h, 5 µM [6]: 0.071; fraction unbound at 4 h, 5 µM [7]: 0.066
Cc1csc(NC(=O)c2cc(C(=O)c3cncnc3)cc3cccnc23)n1	172	1.3	Vd [8]: 50 L/kg; MRT [9]: 19 min; half-life [10]: 30 min; MRT [11]: 107 min; Vdss [12]: 10 L/kg; t1/2 [13]: 171 min; Drug metabolism [14]: Metabolite_Detected
CCc1cccc(NC(=O)c2cc(C(F)(F)c3cncnc3)cc3cccnc23)n1	3600	7.8	
COc1cccc(NC(=O)c2cc(C(F)(F)c3cncnc3)cc3cccnc23)n1	1610	7.1	
CC(c1cncnc1)c1cc(C(=O)Nc2ccc(F)cn2)c2ncccc2c1 (centres undefined)	1520	1.5	
O=C(c1cncnc1)c1cc(C(=O)Nc2ccc(F)cn2)c2ncccc2c1	842	2.7	
O=C(Nc1ccc(F)cn1)c1cc(C(F)c2cncnc2)cc2cccnc12 (centres undefined)	217	1.5	
COC(c1cncnc1)c1cc(C(=O)Nc2nc(C)cs2)c2ncccc2c1 (centres undefined)	1750	1.8	
O=C(Nc1ccc(F)cn1)c1cc(C(F)(F)c2cncnc2)cc2cccnc12	392	4.5	
Cc1ccnc(NC(=O)c2cc(C(F)(F)c3cncnc3)cc3cccnc23)c1	> 10000	44	
Cc1cccc(NC(=O)c2cc(C(F)(F)c3cncnc3)cc3cccnc23)n1	1100	2.7	
Cc1csc(NC(=O)c2cc(C(F)(F)c3cncnc3)cc3cccnc23)n1			inhibition [15]: Active; inhibition [16]: inactive; inhibition [17]: inactive; inhibition [18]: inactive; inhibition [19]: inactive; inhibition [20]: inactive; inhibition [21]: inactive; inhibition [22]: inactive
O=C(Nc1ccc(F)cn1)c1cc(Oc2cncc(F)c2)cc2cccnc12	8		
O=C(c1cncnc1)c1cc(C(=O)Nc2cccc(F)n2)c2ncccc2c1	> 10000	12.5	
COC(c1cncnc1)c1cc(C(=O)Nc2ccc(F)cn2)c2ncccc2c1 (centres undefined)	3480	2.9	
